Experimental data as given in article PMC12103582 (Nature Communications, 2025).

Key:
[1] = system: postoperative pain in patients who underwent elective abdominal surgery; assay: HSK21542-303 phase 3 trial: efficacy; format: in vivo, human; settings: for SPID0–12h, LS mean (SE): 1.0 μg/kg (tramadol 50 mg/dose) i.v. at 0, 8, 16 h; for Time to rescue analgesic initiation, P25 (95% CI): 25th percentile; for Cumulative rescue analgesic dose 0–12h / Cumulative rescue analgesic dose 0–24 h: flurbiprofen axetil i.v.; for Cumulative rescue analgesic dose 0–12h / Cumulative rescue analgesic dose 0–24 h / Duration of analgesic effect / Patient satisfaction score / Physician satisfaction score: mean (SD); for Rescue analgesic received 0–12h, n (%) / Rescue analgesic received 0–24 h, n (%): rescue flurbiprofen axetil 50 mg i.v.; for NRS ≤3 12 h, n (%) / NRS ≤3 24 h, n (%): resting pain; for Patient satisfaction score / Physician satisfaction score: scale 0–10 at 24 h
[2] = system: patients who underwent elective abdominal surgery; assay: HSK21542-303: safety; format: in vivo, human
Method in brief: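 First dose given by i.v. pump within 10 min of randomization and a resting NRS ≥4 (within 4 h postsurgery); three doses 8 h ±15 min apart. Rescue flurbiprofen axetil 50 mg i.v. Antiemetic on demand only, tropisetron 2.5 mg preferred. TEAEs graded by CTCAE v5.0, with labs, ECG and vital signs over an 8-day follow-up.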

[3] = cited from earlier work
[4] = HSK21542-303, FAS, flurbiprofen axetil 50 mg i.v.
[5] = HSK21542-303, follow-up period, arms taken as HSK21542 vs tramadol vs placebo

COc1cccc(C2(O)CCCCC2CN(C)C)c1 (stereo not drawn) [Tramadol, tramadol]
patients with NRS ≤3 within 12 h ([1]; HSK21542-303, FAS): 51.2%
patients with NRS ≤3 within 24 h ([1]; HSK21542-303, FAS): 48.1%
SPID0–12h, LS mean (SE) ([1]; HSK21542-303, FAS): −28.7 (1.11)
Time to rescue analgesic initiation, P25 (95% CI) ([1]; HSK21542-303, FAS): 1.17 (0.53, 4.57) h
patients who received rescue analgesics within 0–12 h after first dose [1, 4]: 34.1%
patients who received rescue analgesics within 0–24 h after first dose [1, 4]: 35.7%
Cumulative rescue analgesic dose 0–12h ([1]; HSK21542-303, FAS): 26.7 (44.21) mg
Cumulative rescue analgesic dose 0–24 h ([1]; HSK21542-303, FAS): 29.3 (46.78) mg
Duration of analgesic effect ([1]; HSK21542-303, FAS): 21.3 (5.46) h
Rescue analgesic received 0–12h, n (%) ([1]; HSK21542-303, FAS): 44 (34.1) n (%)
Rescue analgesic received 0–24 h, n (%) ([1]; HSK21542-303, FAS): 46 (35.7) n (%)
NRS ≤3 12 h, n (%) ([1]; HSK21542-303, FAS): 66 (51.2) n (%)
NRS ≤3 24 h, n (%) ([1]; HSK21542-303, FAS): 62 (48.1) n (%)
Patient satisfaction score ([1]; HSK21542-303, FAS): 8.5 (1.58)
Physician satisfaction score ([1]; HSK21542-303, FAS): 8.4 (1.42)
SPID0–12h, LS mean (SE) ([1]; HSK21542-303, PPS): −29.8 (0.99)
Time to rescue analgesic initiation, P25 (95% CI) ([1]; HSK21542-303, PPS): 1.89 (0.60, 12.73) h
Cumulative rescue analgesic dose 0–12h ([1]; HSK21542-303, PPS): 23.3 (39.39) mg
Cumulative rescue analgesic dose 0–24 h ([1]; HSK21542-303, PPS): 26.0 (42.68) mg
Duration of analgesic effect ([1]; HSK21542-303, PPS): 22.4 (3.09) h
Rescue analgesic received 0–12h, n (%) ([1]; HSK21542-303, PPS): 39 (32.5) n (%)
Rescue analgesic received 0–24 h, n (%) ([1]; HSK21542-303, PPS): 41 (34.2) n (%)
NRS ≤3 12 h, n (%) ([1]; HSK21542-303, PPS): 63 (52.5) n (%)
NRS ≤3 24 h, n (%) ([1]; HSK21542-303, PPS): 59 (49.2) n (%)
Patient satisfaction score ([1]; HSK21542-303, PPS): 8.5 (1.59)
Physician satisfaction score ([1]; HSK21542-303, PPS): 8.4 (1.43)
incidence of nausea ([2]; HSK21542-303): 41.9%
incidence of vomiting ([2]; HSK21542-303): 38.0%
patients administered antiemetics within 24 h post first dose ([2]; HSK21542-303): 54 (41.9%) n (%)
patients with TEAEs that led to study withdrawal ([2]; HSK21542-303): two
Anemia ([2]; HSK21542-303, safety set): 16 (12.4) n (%)
Decreased lymphocyte count ([2]; HSK21542-303, safety set): 0 n (%)
Decreased serum potassium ([2]; HSK21542-303, safety set): 3 (2.3) n (%)
Decreased thyroid-stimulating hormone ([2]; HSK21542-303, safety set): 0 n (%)
Drug-related TEAE ([2]; HSK21542-303, safety set): 74 (57.4) n (%)
Fever ([2]; HSK21542-303, safety set): 10 (7.8) n (%)
Hematuria ([2]; HSK21542-303, safety set): 2 (1.6) n (%)
Hypokalemia ([2]; HSK21542-303, safety set): 10 (7.8) n (%)
Inflammation ([2]; HSK21542-303, safety set): 1 (0.8) n (%)
Nausea ([2]; HSK21542-303, safety set): 54 (41.9) n (%)
SAE ([2]; HSK21542-303, safety set): 1 (0.8) n (%)
Vomiting ([2]; HSK21542-303, safety set): 49 (38.0) n (%)
Any AE ([2]; HSK21542-303, safety set, 1.0 μg/kg (tramadol 50 mg/dose) i.v. at 0, 8, 16 h): 108 (83.7) n (%)
SAE ([2]; HSK21542-303, safety set, listed as tramadol): One
abnormal diastolic blood pressure [2, 5]: 0 cases
abnormal heart rate [2, 5]: 1 case
abnormal systolic blood pressure [2, 5]: 0 case
excretion [3]: mainly excreted via the kidneys
